In the library only some 8.7% were active in any assay of this set; here they are far more common.
E coli WT exp – blocks growth of wild type E. coli BW25113 | 0.15% of 98,000 active | OD600 absorbance | growth inhibition, % at 100 µM | AID 710;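 active means growth inhibition above about 50% at one test dose, limit read from the data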;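 further: growth measured after 20 h incubation at 37 °C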
Ecoli tolC – E. coli tolC mutant growth inhibition; E. coli BW25113 tolC mutant growth, OD615; growth inhibition, % at 10 µM (by protocol); 2.2% of 65,000 active; AID 573;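 active means growth inhibition at or above a cutoff equal to the mean over every tested compound plus 3 SD, cut at about 60% in these data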;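 further: growth measured after 20 h incubation at 37 °C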
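Assay system: tolC-deleted E. coli BW25113. Medium: kanamycin-containing LB broth (50 µg/mL). Dosing: 10 µM final, single dose. Timing: bacterial growth with compound for 20 h at 37 °C. Detection: A615 absorbance measurement. Read-out basis: growth inhibition in percent.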
PostGolgi ctrl – yeast control strain growth, post-Golgi counter-screen; efflux-deficient yeast background strain, growth absorbance A615, 16 h; inhibition, % at 10 µM; 5% of 98,000 active; AID 738
PTK2B oligo ant – antagonists of human Pyk2 oligomerization; Q14289; Q293 cells, Pyk2 FERM NanoBiT luminescence; active compounds read low; z-score (the deposit names both 25 µM and 10 µM); 0.83% of 99,000 active; AID 1347419;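 active means Z-score of -3 or lower, scaled per plate to the spread of control and sample wells; inactive means z-score above -3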;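 further: negative z-score means lost luminescence so less FERM oligomerization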
Target sequence (Q14289 whole entry, looked up): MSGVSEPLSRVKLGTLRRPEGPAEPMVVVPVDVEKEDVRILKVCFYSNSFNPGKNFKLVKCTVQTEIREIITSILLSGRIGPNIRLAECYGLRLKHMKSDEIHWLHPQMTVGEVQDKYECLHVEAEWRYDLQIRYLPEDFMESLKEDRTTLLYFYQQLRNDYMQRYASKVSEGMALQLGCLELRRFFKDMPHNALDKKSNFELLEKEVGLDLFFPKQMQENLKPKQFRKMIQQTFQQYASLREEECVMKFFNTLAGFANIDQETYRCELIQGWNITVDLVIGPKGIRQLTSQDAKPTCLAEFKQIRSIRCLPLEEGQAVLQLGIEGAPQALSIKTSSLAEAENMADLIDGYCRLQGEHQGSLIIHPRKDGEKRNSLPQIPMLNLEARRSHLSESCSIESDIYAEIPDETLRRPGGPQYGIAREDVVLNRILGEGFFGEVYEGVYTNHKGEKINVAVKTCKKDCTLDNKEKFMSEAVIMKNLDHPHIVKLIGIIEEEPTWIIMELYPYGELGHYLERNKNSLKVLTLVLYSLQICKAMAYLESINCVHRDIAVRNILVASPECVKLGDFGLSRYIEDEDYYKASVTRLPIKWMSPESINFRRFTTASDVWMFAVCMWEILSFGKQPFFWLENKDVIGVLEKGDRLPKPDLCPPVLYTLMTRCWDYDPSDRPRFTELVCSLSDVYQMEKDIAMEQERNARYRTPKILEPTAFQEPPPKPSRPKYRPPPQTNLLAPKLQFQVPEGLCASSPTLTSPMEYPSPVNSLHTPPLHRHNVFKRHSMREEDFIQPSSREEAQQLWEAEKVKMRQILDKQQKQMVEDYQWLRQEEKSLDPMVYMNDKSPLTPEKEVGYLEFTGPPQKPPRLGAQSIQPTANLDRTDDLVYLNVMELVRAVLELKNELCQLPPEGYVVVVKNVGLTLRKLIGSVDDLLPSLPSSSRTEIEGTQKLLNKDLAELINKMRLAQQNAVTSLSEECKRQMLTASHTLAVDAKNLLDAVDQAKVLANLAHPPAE
PostGolgi yeast – growth inhibition of a yeast mutant, post-Golgi transport screen; post-Golgi transport phenotypic cell assay; inhibition, % at 10 µM; 0.9% of 98,000 active; AID 739;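 further: yeast cells grown in 1536-well plates; yeast grown about 18 h at 30C before absorbance read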
Cav32 inh – blocks human Cav3.2 T-type calcium channel. O95180. Cav3.2-expressing cells, Fluo-4 calcium fluorescence FDSS; active compounds read low. B-score at 10 µM. 4% of 100,000 active. AID 449739;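 active means single-dose well whose peak fluorescence ratio is a statistical outlier from its plate by either plate-standardised score or position-corrected B-score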
Numbers stand for hits; . = inactive; / = not tested or not shown. Unless noted, no stated cut-off is given here; in the data, active means inhibition above about 30%; inactive means the rest.

SMILES	E coli WT exp	Ecoli tolC	PostGolgi ctrl	PTK2B oligo ant	PostGolgi yeast	Cav32 inh
O=C(Nc1nnc(-c2ccc3c(c2)CCCC3)o1)c1ccccc1	.	/	.	/	100	-5.6
Cc1ccc(-n2c(Cc3cccs3)nnc2SCC(N)=O)cc1	.	/	.	.	.	.
Cc1sc(NC(=O)c2cccs2)nc1-c1ccccc1	.	.	.	.	.	.
Cc1onc(-c2ccccc2)c1C(=O)OCC(=O)c1ccccc1	.	71	.	.	.	.
CC(=O)c1cc2c(cc1NC(=O)c1c(-c3ccccc3)noc1C)OCO2	.	/	.	.	.	.
Fc1ccccc1CSc1nnc(-c2ccccc2)o1	.	.	.	.	.	.
CCOc1cc(/C=C(/C#N)C(=O)Nc2ccc(O)cc2)cc(Br)c1O	.	/	.	.	.	-7.9
c1ccc(COc2ccc(OCCn3cncn3)cc2)cc1	.	.	.	.	.	.
CCc1ccc(S(=O)(=O)NCc2csc(-c3ccccc3)n2)s1	.	.	36	.	.	-3.2
COc1ccc(C(=O)Nc2nc(-c3cccs3)cs2)cc1	.	98	.	.	.	-8.9
O=S(=O)(NCCc1csc(-c2ccccc2)n1)c1ccc2c(c1)OCCO2	.	.	.	.	.	-6.2
O=S(=O)(NCC1CCCO1)c1ccc2c(c1)OCCO2 (configuration not stated)	.	.	.	.	.	.
c1ccc(Cn2nnnc2C(c2cccnc2)N2CCN(c3ccccc3)CC2)cc1 (configuration not stated)	.	.	90	.	92	.
O=C1CC(c2ccc(S(=O)(=O)Nc3cc(C(F)(F)F)cc(C(F)(F)F)c3)cc2)CN1 (configuration not stated)	.	/	.	.	.	.
Cc1ccc(NC(=O)C/C(N)=N/O)cc1C	.	/	.	.	.	.
Nn1c(=O)c2ccccc2n2c(SCc3ccc(C(F)(F)F)cc3)nnc12	.	/	.	.	.	.
Cc1nonc1OC(C)CNc1ccc([N+](=O)[O-])cc1 (configuration not stated)	.	/	35.1	.	.	.
COC(=O)C1=C(C)N=C2SCCC(=O)N2C1/C=C/c1ccccc1 (configuration not stated)	.	.	.	.	.	.
CC(Oc1ccc(Cl)cc1)c1ccnn1S(=O)(=O)c1ccccc1 (configuration not stated)	.	/	.	.	.	-6.1
Cc1c(C(=O)NCCc2ccc3c(c2)OCCO3)oc2ccccc12	.	/	.	.	.	-7
CCOC(=O)CSC1=C(C#N)C(c2ccccc2OCC)C(C(=O)OCC)C(=O)N1 (configuration not stated)	.	.	.	.	.	.
O=C(/C=C/c1ccc(F)cc1)NCCC1=CCCCC1	.	/	.	.	.	-6.2
Cc1nn(Cc2ccccc2)c(Cl)c1C(=O)NC(C)(C)C	/	/	/	.	/	/
CC(NC(=O)Cc1cccs1)c1ccc2c(c1)OCO2 (configuration not stated)	.	.	37.2	.	.	.
Cc1cc(C)nc(SCCn2c(N(C)Cc3ccccc3)nc3c2c(=O)n(C)c(=O)n3C)n1	.	/	34	.	.	.
SMILES	E coli WT exp	Ecoli tolC	PostGolgi ctrl	PTK2B oligo ant	PostGolgi yeast	Cav32 inh
COc1ccccc1OCC(=O)N(Cc1nc(-c2ccccc2)no1)C1CCCCC1	.	62	.	.	.	-8.1
Cc1ccc(C(=O)CSc2nnc(CNc3ccc(C)cc3C)n2Cc2ccco2)cc1	.	.	40	.	.	-9.7
O=C(COc1ccccc1F)NC1CCN(Cc2ccccc2)CC1	.	/	.	.	54.0	.
S=C1NCCc2ccc(Cl)cc2C1c1ccccc1 (configuration not stated)	/	/	/	.	/	.
Cc1cc(S(=O)(=O)N2CCOCC2)ccc1F	.	.	.	.	.	.
CCc1cc(C(=O)COc2ccccc2F)c(O)cc1O	.	100	.	.	.	-9
O=c1cc(N2CCN(c3ccc(F)cc3)CC2)[nH]c(=O)n1Cc1ccc(F)cc1	.	/	.	/	.	-8.8
